Measured values taken from ChEMBL document CHEMBL2150952 (J Med Chem, 2011).

How the values were obtained:
[1] = target: T1, Acyl-CoA desaturase 1 (Rattus norvegicus, UniProt P07308); experiment: Inhibition of SCD-1 activity in Sprague-Dawley rat microsome assessed as reduction in [I-14C] stearoyl CoA desaturation by scintillation counting; format: microsomes
T1 sequence (P07308 whole entry): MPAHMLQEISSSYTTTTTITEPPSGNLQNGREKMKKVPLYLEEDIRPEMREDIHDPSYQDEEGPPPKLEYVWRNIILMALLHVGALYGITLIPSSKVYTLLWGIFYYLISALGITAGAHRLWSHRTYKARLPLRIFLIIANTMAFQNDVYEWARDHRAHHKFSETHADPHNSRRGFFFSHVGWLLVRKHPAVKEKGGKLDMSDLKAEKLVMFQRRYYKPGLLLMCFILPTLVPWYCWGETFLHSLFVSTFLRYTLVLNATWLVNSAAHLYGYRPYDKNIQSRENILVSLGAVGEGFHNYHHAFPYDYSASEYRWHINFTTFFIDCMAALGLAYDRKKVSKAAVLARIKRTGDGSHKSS

[2] = target: T1, Acyl-CoA desaturase 1; experiment: Inhibition of SCD-1 activity in Sprague-Dawley rat Hepatocytes expressing organic anion transporting polypeptides assessed as reduction in [I-14C] […] desaturation by scintillation counting; format: cell-based, Hepatocyte
Summary of the method: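 Rat hepatocytes (4 × 10^6 cells/mL) were preincubated with compound for 15 min at 37 °C/5% CO2. 14C-stearic acid (final 0.5 μCi/mL) was then added for 1 h with shaking. Cells were washed, hydrolyzed in 2N NaOH at 75 °C for 1 h, acidified and extracted. Radiolabeled oleic and stearic acids were quantified by HPLC with flow scintillation detection. Mean of at least n = 3.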

[3] = target: T1, Acyl-CoA desaturase 1; experiment: Inhibition of rat SCD-1
[4] = Apparent permeability across pig LLC-PK1 cells; format: ADME, cell-based, Sus scrofa
[5] = Oral bioavailability in mouse; format: ADME, organism-based; conditions: in vivo
Summary of the method: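 Fasted male C57BL6 mice given 2 mg/kg IV and 10 mg/kg PO. Plasma drug levels measured by LC-MS/MS, mean of n = 3 animals, and PK parameters derived from these.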

[6] = Oral bioavailability in rat; format: ADME, organism-based; conditions: in vivo
[7] = Oral bioavailability in dog; format: ADME, organism-based, Canis lupus familiaris; conditions: in vivo
[8] = test system: Liver; experiment: Drug uptake in liver of C57BL6 mouse at 10 mg/kg, po measured 6 hrs post dose; format: ADME, organism-based; design: dose 10 mg/kg, route oral; conditions: in vivo
[9] = test system: Zone of skin; experiment: Drug uptake in skin of C57BL6 mouse at 10 mg/kg, po measured 6 hrs post dose; format: ADME, organism-based; design: dose 10 mg/kg, route oral; conditions: in vivo
[10] = Drug uptake in eye of C57BL6 mouse at 10 mg/kg, po measured 6 hrs post dose; format: ADME, organism-based; design: dose 10 mg/kg, route oral; conditions: in vivo
[11] = test system: Liver; experiment: Drug uptake in liver of Sprague-Dawley rat at 10 mg/kg, po measured 6 hrs post dose; format: ADME, organism-based; design: dose 10 mg/kg, route oral; conditions: in vivo
[12] = test system: Zone of skin; experiment: Drug uptake in skin of Sprague-Dawley rat at 10 mg/kg, po measured 6 hrs post dose; format: ADME, organism-based; design: dose 10 mg/kg, route oral; conditions: in vivo
[13] = Drug uptake in eye of Sprague-Dawley rat at 10 mg/kg, po measured 6 hrs post dose; format: ADME, organism-based; design: dose 10 mg/kg, route oral; conditions: in vivo
[14] = Drug uptake in liver of female rhesus monkey at 5 mg/kg, po measured 6 hrs post dose; format: ADME, organism-based, Macaca mulatta; design: dose 5 mg/kg, route oral; conditions: in vivo
[15] = Drug uptake in skin of female rhesus monkey at 5 mg/kg, po measured 6 hrs post dose; format: ADME, organism-based, Macaca mulatta, Zone of skin; design: dose 5 mg/kg, route oral; conditions: in vivo
[16] = Drug uptake in eye of female rhesus monkey at 5 mg/kg, po measured 6 hrs post dose; format: ADME, organism-based, Macaca mulatta; design: dose 5 mg/kg, route oral; conditions: in vivo
[17] = test system: Liver; experiment: Drug uptake in liver of Beagle dog at 5 mg/kg, po measured 6 hrs post dose; format: ADME, organism-based, Canis lupus familiaris; design: dose 5 mg/kg, route oral; conditions: in vivo
[18] = Drug uptake in skin of Beagle dog at 5 mg/kg, po measured 6 hrs post dose; format: ADME, organism-based, Canis lupus familiaris, Zone of skin; design: dose 5 mg/kg, route oral; conditions: in vivo
[19] = Drug uptake in eye of Beagle dog at 5 mg/kg, po measured 6 hrs post dose; format: ADME, organism-based, Canis lupus familiaris; design: dose 5 mg/kg, route oral; conditions: in vivo
[20] = test system: Mus musculus; experiment: Antidiabetic activity in po dosed diet-induced obese fasted C57BL6 mouse assessed as increase in glucose clearance administered 1 hr before glucose challenge measured 12 hrs thereafter by OGTT; format: functional; conditions: in the assay text read “2 hrs” for “12 hrs”
Summary of the method: (§1)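 Male C57/Bl6 mice were kept on a high fat diet for at least 14 weeks from 6 weeks of age, then fasted 16 h. Compound was given orally 1 h before a 2 g/kg oral glucose load.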

[21] = test system: Mus musculus; experiment: Antidiabetic activity in diet-induced obese C57BL6 mouse assessed as reduction in glucose AUC at 3 to 7 mg/kg, po administered 1 hr before oral glucose administration measured 2 hrs thereafter; format: functional; conditions: dose mg/kg 3-7
[22] = test system: Mus musculus; experiment: Antidiabetic activity in diet-induced obese C57BL6 mouse assessed as reduction in glucose AUC at 7 to 10 mg/kg, po administered 1 hr before oral glucose administration measured 2 hrs thereafter; format: functional; conditions: dose mg/kg 7-10
[23] = test system: Mus musculus; experiment: Antidiabetic activity in diet-induced obese C57BL6 mouse assessed as reduction in glucose AUC at 7 to 30 mg/kg, po administered 1 hr before oral glucose administration measured 2 hrs thereafter; format: functional; conditions: dose mg/kg 7-30; summary of the method: as §1
[24] = test system: Mus musculus; experiment: Antidiabetic activity in diet-induced obese C57BL6 mouse assessed as reduction in body weight gain at 20 mg/kg, po BID; format: functional; design: scale not given: the % may be the effect or the level left
Summary of the method: (§2)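 Male C57/Bl6 mice were fed a high fat diet for at least 18 weeks from 6 weeks of age, then given vehicle (1% methocel, bid) for 7 days and randomized by body weight. Oral dosing (qd or bid) ran for 28 days, with n = 8–10/group. Body weight, food intake and skin/eye scores were recorded twice weekly.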

[25] = test system: Mus musculus; experiment: Antidiabetic activity in diet-induced obese C57BL6 mouse assessed as reduction in body weight gain at 60 mg/kg, po BID; format: functional; design: scale not given: the % may be the effect or the level left; summary of the method: as §2
[26] = test system: Mus musculus; experiment: Toxicity in diet-induced obese C57BL6 mouse assessed as reduction in food intake at 20 to 60 mg/kg, po BID; format: organism-based; design: dose 20-60 mg/kg, route oral; conditions: in vivo
Summary of the method: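 Obese male C57/Bl6 mice after at least 18 weeks of high fat diet and a 7-day vehicle run-in, randomized by body weight. Dosed orally at 20 or 60 mg/kg bid for 28 days (n = 8–10/group). Food consumption monitored twice weekly.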

[27] = test system: Mus musculus; experiment: Toxicity in diet-induced obese C57BL6 mouse assessed as adverse effect in skin at 20 to 60 mg/kg, po BID measured within 4 weeks; format: organism-based; design: dose 20-60 mg/kg, route oral; conditions: in vivo, 672 h
Summary of the method: (§3)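 Male C57/Bl6 mice on high fat diet for at least 18 weeks from 6 weeks of age. Given 7 days vehicle run-in (1% methocel bid), then randomized by body weight and dosed orally at 20 or 60 mg/kg bid for 28 days (n = 8–10/group). Skin (hair loss/lesion) and eye (squint to closure) scored 0–3 twice weekly.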

[28] = test system: Mus musculus; experiment: Toxicity in diet-induced obese C57BL6 mouse assessed as adverse effect in eye at 20 to 60 mg/kg, po BID measured within 4 weeks; format: organism-based; design: dose 20-60 mg/kg, route oral; conditions: in vivo, 672 h; summary of the method: as §3
[29] = test system: Mus musculus; experiment: Inhibition of SCD activity in liver of diet-induced obese C57BL6 mouse assessed as reduction in desaturation induces at 20 mg/kg, po BID administered for 4 weeks; format: functional; conditions: 672 h
[30] = test system: Liver; experiment: Drug level in liver of diet-induced obese C57BL6 mouse at 20 mg/kg, po BID; format: ADME, organism-based; design: dose 20 mg/kg, route oral; conditions: in vivo, read-out: Drug uptake
Summary of the method: (§4)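 eDIO mice were dosed orally for 4 weeks, either 20 mg/kg bid or 5 mg/kg qd. Liver, Harderian gland and skin were taken at trough at study termination, and compound concentration was measured by LC-MS.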

[31] = Drug level in harderian gland of diet-induced obese C57BL6 mouse at 20 mg/kg, po BID; format: ADME, organism-based; design: dose 20 mg/kg, route oral; conditions: in vivo, read-out: Drug uptake; summary of the method: as §4

- IC50 [1]: 3 nM
- IC50 [2]: 68 nM
- IC50 [3]: 3 nM
- Papp [4]: 3.8 ×10⁻⁶ cm/s
- bioavailability [5]: 12%
- bioavailability [6]: 28%
- bioavailability [7]: 40%
- Drug uptake [8]: Active
- Drug uptake [9]: Active
- Drug uptake [10]: Active
- Drug uptake [11]: Active
- Drug uptake [12]: Active
- Drug uptake [13]: Active
- Drug uptake [14]: Active
- Drug uptake [15]: Active
- Drug uptake [16]: Active
- Drug uptake [17]: Active
- Drug uptake [18]: Active
- Drug uptake [19]: Active
- concentration [30]: 5 µM
- concentration [31]: 900 nM
Structure (SMILES): O=C(O)Cn1nnc(-c2cc(N3CCC(Oc4cc(F)ccc4Br)CC3)no2)n1 [MK-8245]
- ED50 [20]: 7 mg/kg
- inhibition (INH) [21]: 36%
- inhibition (INH) [22]: 60%
- inhibition (INH) [23]: 89%
- Activity [24]: 5%
- Activity [25]: 5%
- Activity [26]: Non-toxic
- Activity [27]: Non-toxic
- Activity [28]: Non-toxic
- inhibition in vivo at 20 mg/kg [29]: 63%
